Published values pooled from the literature.
Lines come from different studies, so protocols differ.

SMILES	target or system	assay	system	conditions	measurement	value
COC(=O)c1c(C)ncn1CC(c1c[nH]c2ccc(C)cc12)c1c[nH]c2ccc(C)cc12	DH82	cell growth or viability, MTS	–	24 h	CC50	> 20 µM
c1ccc(-c2nc(N3CCCC3c3ccccn3)c3ccccc3n2)nc1 (stereo not shown)	–	–	PAMPA	10 µM, 3 h, pH 7.4	Papp	21.4 ×10⁻⁶ cm/s
CCCCCCCCCCCCCCCCOP(=O)([O-])OCC[N+](C)(C)C	DH82	cell growth or viability, MTS	–	24 h	CC50	> 20 µM
CC(C)Nc1ccnc(Nc2cccc(-c3cc[nH]n3)c2)n1	–	–	PAMPA	50 nM, 30 min	Papp	1740 ×10⁻⁶ cm/s
CC(=O)O[C@@H]1c2c(ccc3ccc(=O)oc23)OC(C)(C)[C@@H]1OC(=O)C1(C)OC1C (stereo partly shown)	HCT-116	cell growth or viability, WST-1	–	–	IC50	49.9 µM
Cn1ccnc1CNc1nc(-c2ccccn2)nc2ccccc12	–	–	PAMPA	10 µM, 3 h, pH 7.4	Papp	27 ×10⁻⁶ cm/s
CC1(C)CC[C@]2(C)CC[C@]3(C)[C@H]4CC=C5[C@@H](CC[C@H](O)C5(C)C)[C@]4(C)CC[C@@]3(C)[C@@H]2C1	HCT-116	cell growth or viability, WST-1	–	–	IC50	66.5 µM
CONc1ccnc(Nc2cccc(-c3cccnc3)c2)n1	–	–	PAMPA	50 nM, 30 min	Papp	1300 ×10⁻⁶ cm/s
c1ccc(C2CCN(c3nc(-c4cnn5c4CCCC5)nc4ccccc34)C2)nc1 (stereo not shown)	–	–	PAMPA	10 µM, 3 h, pH 7.4	Papp	36.7 ×10⁻⁶ cm/s
CCOC(=O)[C@@]12C[C@@H]1[C@@H](n1ccc3c(NC)nc(C#Cc4ccc(Cl)s4)nc31)[C@H](O)[C@@H]2O	–	–	male Sprague-Dawley rat, plasma	oral, 1 mg/kg	AUC(0-t)	34 ng·h/mL
